NPY Y2 blocker: NPY-Y2 receptor antagonists, primary screen, cell-based; 140,000 compounds, 0.99% hits; inhibition, % at 2.7 µM; NPY-Y2 expressing cells, antagonist mode; in the data active = inhibition above about 17%;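 also: 0% = vehicle with agonist challenge and 100% = reference antagonist with challenge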
S1P4 agonist: S1P4 receptor agonists, primary screen, cell-based. S1P4-expressing cell line, agonist reporter assay. activation, % at 4.98 µM. 220,000 compounds, 0.35% hits. AID 1509, 2009; in the data active = activation above about 11%;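 also: 0% = DMSO vehicle and 100% = reference agonist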
Target sequence (O95977 whole entry, looked up): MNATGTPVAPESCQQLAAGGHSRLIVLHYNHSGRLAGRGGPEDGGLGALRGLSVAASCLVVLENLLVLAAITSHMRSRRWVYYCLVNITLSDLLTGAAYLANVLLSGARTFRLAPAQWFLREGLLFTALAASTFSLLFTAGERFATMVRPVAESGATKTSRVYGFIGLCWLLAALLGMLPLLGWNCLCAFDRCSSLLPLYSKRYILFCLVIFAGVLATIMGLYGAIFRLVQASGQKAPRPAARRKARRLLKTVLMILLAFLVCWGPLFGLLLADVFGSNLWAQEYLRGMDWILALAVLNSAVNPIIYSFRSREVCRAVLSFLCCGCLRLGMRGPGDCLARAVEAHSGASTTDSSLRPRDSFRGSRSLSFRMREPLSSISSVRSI
NPY Y1 blocker: NPY-Y1 receptor antagonists, primary screen, cell-based | AID 1040, 2008 | HEK293-CNG Y1 cells, membrane potential fluorescence; NPY at EC95, then isoproterenol | 200,000 compounds, 1% hits | Neuropeptide Y receptor type 1 (Homo sapiens), P25929 | inhibition, % at 3.6 µM;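 active = inhibition above the campaign mean inhibition of all tested compounds plus 3 SD, cut at about 20% in these data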;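 also: 0% = DMSO wells given NPY plus isoproterenol and 100% = isoproterenol alone without NPY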
Target sequence (P25929 whole entry, looked up): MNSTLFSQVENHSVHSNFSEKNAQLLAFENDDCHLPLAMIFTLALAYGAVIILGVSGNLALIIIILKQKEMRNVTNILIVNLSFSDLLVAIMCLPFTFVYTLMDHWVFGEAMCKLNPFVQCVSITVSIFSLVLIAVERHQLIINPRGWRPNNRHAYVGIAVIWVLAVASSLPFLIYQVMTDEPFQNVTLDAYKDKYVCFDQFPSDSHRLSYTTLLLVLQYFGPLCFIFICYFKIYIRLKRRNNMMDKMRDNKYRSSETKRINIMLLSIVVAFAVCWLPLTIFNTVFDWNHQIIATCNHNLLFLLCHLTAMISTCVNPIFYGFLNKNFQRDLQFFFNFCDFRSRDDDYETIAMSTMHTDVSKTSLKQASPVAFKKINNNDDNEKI
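material = HEK293 cells with Y1 receptor plus CNG channel | also added = NPY 25 nM then isoproterenol 1 µM plus Ro 20-1724 25 µM | schedule = dye 3 h, compound 60 min room temperature, stimulation 45 min | measured by = membrane potential fluorescence | benchmarks = high control isoproterenol alone, low control NPY with isoproterenol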
NPY-Y2 PAM-ag: NPY-Y2 potentiators or agonists, primary screen, cell-based. AID 1359, 2008. activation, % at 3.6 µM. Neuropeptide Y receptor type 2 (Homo sapiens), P49146. cells expressing NPY-Y2, potentiator/agonist read-out. 220,000 compounds, 0.45% hits; in the data active = activation above about 27%;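 also: cells stimulated with NPY near EC25 plus isoproterenol at EC100; 0% = vehicle plus submaximal agonist and 100% = vehicle plus saturating agonist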
S1P4 antag: S1P4 receptor antagonists, primary screen, cell-based; Sphingosine 1-phosphate receptor 4 (Homo sapiens), O95977; S1P4-expressing cells, antagonist mode, reporter read-out; inhibition, % at 4.98 µM; 220,000 compounds, 0.26% hits; in the data active = inhibition above about 29%;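 also: 0% = wells stimulated with agonist and 100% = vehicle wells without agonist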
NPY-Y1 PAM-ag: NPY-Y1 receptor potentiators or agonists, primary screen, cell-based; Neuropeptide Y receptor type 1 (Homo sapiens), P25929; AID 1304, 2008; NPY-Y1 expressing cells, potentiator/agonist activation; 220,000 compounds, 0.37% hits; activation, % at 3.6 µM; in the data active = activation above about 33%, passing the limit was not always enough;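 also: cells stimulated with NPY at EC10 then isoproterenol at EC100; 0% = low agonist plus stimulus and 100% = saturating agonist plus stimulus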
NPY-Y2 confirm: NPY-Y2 potentiators or agonists, confirmation, cell-based; shares compounds with NPY-Y2 PAM-ag; cell-based NPY-Y2 potentiator/agonist assay; activation, % at 3.6 µM; 450 compounds, 20% hits; in the data active = activation above about 33%
NPY-Y1 potentiator: NPY-Y1 potentiators or agonists, counter-screen for NPY-Y2 potentiator project, cell-based, fluorescence. 450 compounds, 20% hits. shares compounds with NPY-Y2 PAM-ag. AID 1651, 2009. Y1 HEK293-CNG cells, membrane potential fluorescence. activation, % at 3.6 µM; in the data active = activation above about 45%;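 also: cells stimulated with submaximal NPY then isoproterenol with phosphodiesterase inhibitor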
NPY-Y1 ag 2: NPY-Y1 direct agonists, selectivity assay for NPY-Y2 potentiator project, cell-based, fluorescence | shares compounds with NPY-Y2 PAM-ag | HEK293 Y1-CNGC, membrane potential fluorescence, agonism | activation, % at 3.6 µM | 450 compounds, 37% hits | AID 1702, 2009;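 active = activation above the mean of DMSO-only control wells plus 3 SD, cut at about 18% in these data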;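 also: cells stimulated with 1 µM isoproterenol plus the PDE inhibitor Ro 20-1724; 0% = isoproterenol with DMSO and no NPY and 100% = 40 nM NPY; Y1 agonists lower the membrane potential dye signal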
CNGC inh: CNGC cAMP sensor activity inhibitors, counter-screen for NPY-Y2 potentiator project, cell-based, HEK293-CNG parental, membrane potential fluorescence | AID 1703, 2009 | shares compounds with NPY-Y2 PAM-ag | inhibition, % at 3.6 µM | isoproterenol cAMP | 450 compounds, 32% hits;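 active = inhibition above the control-well mean plus 3 SD of those wells, cut at about 22% in these data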;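 also: 0% = DMSO with isoproterenol and 100% = DMSO without isoproterenol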
Y2 agonist ctr: NPY-Y2 direct agonists, counter-screen for NPY-Y2 potentiator project, cell-based, fluorescence; 450 compounds, 56% hits; shares compounds with NPY-Y2 PAM-ag; HEK293 Y2/CNGC cells, membrane potential fluorescence, agonist mode; activation, % at 3.6 µM;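 active = activation above the mean of solvent-only control wells plus 3 SD, cut at about 10% in these data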;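 also: cells stimulated by isoproterenol with no NPY added so direct agonism is tested; 0% = DMSO with isoproterenol alone and 100% = NPY at EC100 plus isoproterenol; agonism lowers probe fluorescence through less cAMP and CNG channel opening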
Numbers without * were called inactive; . = no result shown. An excerpt weighted towards active compounds, which were near 2.4% of everything screened.

SMILES | NPY Y2 blocker | S1P4 agonist | NPY Y1 blocker | NPY-Y2 PAM-ag | S1P4 antag | NPY-Y1 PAM-ag | NPY-Y2 confirm | NPY-Y1 potentiator | NPY-Y1 ag 2 | CNGC inh | Y2 agonist ctr
Cc1cccc(-n2c(N)cc(=O)nc2SCC(=O)Nc2cc(C)on2)c1 | 1.7 | 0.1 | 3.0 | 78.7* | -15.1 | 34.4 | -4.4 | 2.4 | -5.5 | -3.7 | -7.9
Cc1sc(-c2ccccn2)nc1OC(=O)c1ccc(F)cc1F | . | 4.3 | -4.0 | 36.8* | -2.9 | 26.4 | 7.2 | 11.3 | 14.2 | -2.6 | 18.4*
C=CCn1c(SCC(=O)Nc2cccnc2Cl)nnc1-c1ccccc1F | 2.4 | 1.4 | 1.1 | -8.6 | -12.1 | -18.8 | . | . | . | . | .
Cc1nc2c(-c3ccc(F)cc3)cnn2c2c1CCC2 | . | 2.1 | 6.8 | -0.3 | -8.0 | 5.0 | . | . | . | . | .
CN(Cc1cc2ccccc2[nH]c1=O)C(=O)c1cccs1 | . | 0.4 | 1.8 | 4.3 | -6.3 | -2.2 | . | . | . | . | .
CCN(CC)c1cc(C)c2cc(NC(=O)c3ccccc3OC)ccc2n1 | . | 1.4 | 10.5 | -6.6 | -8.2 | -9.3 | . | . | . | . | .
NC(=NCCc1c[nH]c2ccccc12)NC(=O)c1ccc(Cl)cc1 | . | 0.4 | -1.3 | 27.7* | -4.9 | 27.1 | 26.2 | 30.5 | 39.4* | 37.3* | 42.4*
CCC(=O)N1CCc2cc(S(=O)(=O)NC(C(=O)NC3CCCc4ccccc43)C(C)C)ccc21 (configuration not stated) | 1.2 | 0.3 | 8.7 | 5.4 | 6.9 | 0.7 | . | . | . | . | .
Cc1ccc(NC(=O)c2ccccc2NS(=O)(=O)c2ccc(Cl)s2)cc1 | 7.7 | 0.6 | -2.7 | 43.3* | -15.8 | 21.3 | -16.4 | -60.3 | -45.3 | -21.8 | -16.7
COC(=O)c1ccc(NC(=O)CSc2nnc(C(C)NC(=O)c3ccccc3Cl)n2C)cc1 (configuration not stated) | -4.4 | 0.4 | -1.2 | 37.0* | 0.2 | 32.9 | 10.1 | 16.2 | 17.0 | 10.2 | 28.4*
N#C/C(=C\Nc1ccccc1O)c1nc2ccccc2o1 | 0.4 | 1.5 | 1.7 | 30.6* | -10.3 | 14.7 | 24.5 | 36.5 | 28.6* | 34.2* | 18.3*
OCCN(/C=N/c1nc(-c2ccc(Br)cc2)cs1)CCO | -1.7 | -0.4 | 1.3 | 3.4 | -18.1 | 11.8 | . | . | . | . | .
Cc1cc(=O)oc2cc(OC(=O)CCCCCN3C(=O)c4ccccc4C3=O)ccc12 | 2.4 | 3.3 | 4.0 | 6.5 | -26.2 | -9.0 | . | . | . | . | .
Cc1sc(-c2ccccn2)nc1OC(=O)c1ccc(Cl)c(Cl)c1 | 5.3 | 1.0 | 5.4 | 3.2 | -9.5 | -1.6 | . | . | . | . | .
COc1ccc(/C=C/C(=O)c2ccc(O)cc2)cc1COc1ccc(F)cc1 | -1.9 | -2.8 | -6.1 | 1.2 | -6.5 | 6.6 | . | . | . | . | .
Clc1cccc(N/N=C/c2ccc(N3CCOCC3)s2)c1 | -1.1 | 2.6 | -2.8 | 8.3 | -7.2 | -8.2 | . | . | . | . | .
COC(=O)CNC(c1ccccc1)c1cc(Br)ccc1NS(=O)(=O)c1ccc(C)cc1 (configuration not stated) | 3.9 | 0.4 | 10.5 | 16.6 | 4.1 | 6.5 | . | . | . | . | .
c1ccc(-c2nc(-c3cccs3)[nH]c2-c2ccccc2)cc1 | -2.4 | 0.7 | -8.8 | 41.1* | -39.7 | 37.2 | 27.8 | 45.7* | 26.6* | 26.2* | 28.2*
Cc1ccc(NC(=O)c2cc(S(=O)(=O)Nc3ccc(C)cc3)cs2)cc1 | -4.5 | 0.2 | -13.1 | 43.2* | -18.6 | 49.8 | 37.4* | 47.3* | 35.3* | 41.5* | 20.8*
CCC(=O)N1CCN(c2ccc(NC(=O)c3cc4ccccc4o3)cc2Cl)CC1 | 5.7 | 0.8 | -0.2 | -2.9 | -28.3 | -1.1 | . | . | . | . | .
CCCCOc1ccc(S(=O)(=O)n2c(C)nc3ccccc32)cc1 | 4.7 | -0.7 | 8.3 | -13.7 | -7.8 | -25.8 | . | . | . | . | .
Oc1ccccc1N=Nc1ccccc1O | . | 0.3 | -4.1 | 29.2* | -8.9 | 31.5 | 35.8* | 45.8* | 29.9* | 27.4* | 42.6*
CNC[C@H](O)c1ccc(O)c(O)c1 | 1.3 | -0.5 | -3.2 | 60.5* | -12.5 | 61.5 | 59.4* | 47.9* | 71.0* | 57.9* | 48.9*
COc1ccccc1NS(=O)(=O)/C=C/c1ccccc1 | 3.7 | -1.2 | 1.4 | 2.4 | -4.6 | -2.7 | . | . | . | . | .
COc1cc2nc(NCC3CCCO3)n3nc(-c4cccnc4)nc3c2cc1OC (configuration not stated) | -2.4 | -0.7 | 2.8 | 64.8* | -4.9 | 14.9 | -0.8 | 7.8 | 0.9 | 4.5 | 8.9
SMILES | NPY Y2 blocker | S1P4 agonist | NPY Y1 blocker | NPY-Y2 PAM-ag | S1P4 antag | NPY-Y1 PAM-ag | NPY-Y2 confirm | NPY-Y1 potentiator | NPY-Y1 ag 2 | CNGC inh | Y2 agonist ctr
CCN(Cc1ccccc1)C(c1ccncc1)c1nnnn1C(C)(C)C (configuration not stated) | 4.5 | -0.8 | 5.5 | 15.0 | -5.8 | 2.9 | . | . | . | . | .
CSc1nc2ccc(Br)cc2[nH]1 | . | 0.6 | 0.7 | -7.2 | -7.3 | -7.6 | . | . | . | . | .
O=C1C(Nc2ccccc2)=C/C(=N/S(=O)(=O)c2cccs2)c2ccccc21 | -8.5 | 1.4 | -4.1 | 48.1* | -27.0 | 17.8 | 68.3* | 74.4* | 59.5* | 52.8* | 67.1*
CN(C)/C=C/C(=O)c1ncc(C(F)(F)F)cc1Cl | . | 3.4 | -1.6 | 27.6* | -14.8 | 1.9 | -3.4 | 3.1 | -8.1 | -9.5 | -2.4
Cc1ccc(Nc2nc(NCC3CCCO3)nc(N)c2[N+](=O)[O-])cc1 (configuration not stated) | 0.3 | -0.8 | 6.8 | -12.0 | -20.2 | 11.8 | . | . | . | . | .
COc1ccc(/C=C/C(=O)c2c(O)ccc3c(C)cc(=O)oc23)cc1 | 7.5 | 0.2 | 1.0 | 63.8* | 0.1 | 33.5 | -17.5 | -30.4 | -32.1 | -23.2 | -13.8

Screening data deposited in PubChem by The Scripps Research Institute Molecular Screening Center.
